High-throughput results from PubChem BioAssay.
Granule exo inh = LAMP-1 surface exposure blockers, TALL-104 cells – cell-based, flow cytometry, MLPCN library, primary screen. TALL-104 LAMP-1 surface exposure; cells stimulated with thapsigargin and PMA. inhibition, % at 10 µM. 0.66% of 360,000 active. AID 651702, 2012;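 active = inhibition above about 55%, limit read from the data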
Bfl-1 A1 inh = caspase 3/7 activation in MEF A1-2A-BIM cells, primary screen, A1 inhibitor project, cell-based, luminescence, HTS | Caspase-Glo 3/7 luminescence, 3 h; percent of clofoctol response, vehicle zero | caspase activation, % (no concentration beside the values) | 0.066% of 330,000 active | AID 2462, 2010;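 active = over half of replicate activation scores above 10%, or exactly half above 10 with the replicate mean above 10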
MC4R antagonist = MC4R antagonists of cAMP signaling, primary screen, cell-based, TR-FRET, antagonist arm of biased-ligand search. Melanocortin receptor 4 (Homo sapiens), P32245. MC4R-expressing cells, MTII-stimulated cAMP, LANCE TR-FRET. inhibition, % at 6.5 µM. 0.48% of 360,000 active;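 active = inhibition above its plate's cutoff, the mean of tested wells on that plate plus 3 SD, cut at about 29% in these data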;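 note: 0% = Melanotan II alone and 100% = Melanotan II plus saturating MCL0020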
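Material – human MC4R-expressing U2OS cells · Repeats – no replicates · Detection – TR-FRET with Eu-cAMP and labeled anti-cAMP, 671 nm · Times – compound 30 min, challenge 1 h, detection 1 h · Compound – single nominal compound dose of 6.5 µM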
NTR1 agonist = agonists of human NTR1, primary screen, imaging, U2OS cells, beta-arrestin-GFP, high content. Neurotensin receptor type 1 (Homo sapiens), P30989. NTR1-U2OS beta-arrestin-GFP spot imaging, agonist mode. activation, % at 20 µM. 0.17% of 330,000 active;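 active = activation at or above 40% of the spot to cytoplasm intensity ratio, with at least 20 cells analyzed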;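 note: 0% = DMSO without peptide and 100% = 100 nM NTR1 peptide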
MC4R ag barr = MC4R agonists recruiting beta-arrestin, primary screen, cell-based, luminescence, agonist arm of biased-ligand search; U2OS MC4R beta-arrestin complementation; percent of melanotan II response, DMSO zero; 0.98% of 360,000 active; activation, % at 8.9 µM;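 active = activation above a per-plate cutoff, the mean activation of sample wells on that plate plus 3 SD, cut at about 8% in these data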
sPLA2-III inh = human group III sPLA2 inhibitors, primary screen, biochemical, QFRET, BODIPY PC-A2 liposome substrate; QFRET BODIPY PC-A2 liposome hydrolysis, fluorescence; 0.56% of 370,000 active; AID 743126, 2013; inhibition, % at 12.2 µM;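 active = inhibition above mean plus 3 SD of compounds lying within the high and low control bounds, cut at about 19% in these data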;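 note: 0% = median of test compound wells and 100% = no enzyme DMSO wells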
Target sequence (Q9NZ20 whole entry, looked up): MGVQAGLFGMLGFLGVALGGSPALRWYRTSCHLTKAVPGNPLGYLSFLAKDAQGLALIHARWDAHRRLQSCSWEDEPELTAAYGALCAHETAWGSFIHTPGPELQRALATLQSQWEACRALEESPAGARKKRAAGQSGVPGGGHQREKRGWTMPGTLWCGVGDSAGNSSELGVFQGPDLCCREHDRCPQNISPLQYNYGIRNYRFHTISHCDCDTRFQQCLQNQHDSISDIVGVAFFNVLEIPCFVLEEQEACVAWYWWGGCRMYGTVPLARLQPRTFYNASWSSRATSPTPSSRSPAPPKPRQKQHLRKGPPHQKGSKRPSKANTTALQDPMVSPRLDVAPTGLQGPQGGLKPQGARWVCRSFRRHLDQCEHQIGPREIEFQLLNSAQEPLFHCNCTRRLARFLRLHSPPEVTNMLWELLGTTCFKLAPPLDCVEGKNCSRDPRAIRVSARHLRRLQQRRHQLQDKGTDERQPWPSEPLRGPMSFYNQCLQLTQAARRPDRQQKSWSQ
MC4R barr conf = MC4R beta-arrestin agonists, retest, confirmation, cell-based, luminescence, U2OS; shares compounds with MC4R ag barr; U2OS MC4R beta-arrestin recruitment; scaled DMSO 0%, Melanotan II 100%; activation, % at 8.9 µM; 31% of 2,400 active;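 active = mean activation across replicates above the hit cutoff set in the earlier primary screen, cut at about 8% in these data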
MOR DOR agonist = agonists of MOR-DOR heterodimerization, counter-screen for MC4R biased agonist project, cell-based, luminescence | 5.8% of 2,400 active | shares compounds with MC4R ag barr | U2OS PathHunter beta-arrestin, beta-gal luminescence; percent of deltorphin B response, DMSO zero | activation, % at 9.2 µM;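 active = mean activation across replicates exceeds the hit threshold derived in the earlier primary screen, cut at about 18% in these data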;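 note: 100% = deltorphin B at 0.9 µM final and 0% = DMSO alone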
An asterisk follows results filed as active; . = not tested or not shown. Most compounds without a hit are left out; they make up all but 2.5% or so of the library.

SMILES	Granule exo inh	Bfl-1 A1 inh	MC4R antagonist	NTR1 agonist	MC4R ag barr	sPLA2-III inh	MC4R barr conf	MOR DOR agonist
O=C(CCN1C(=O)/C(=C/c2ccccc2)SC1=S)NCCCN1CCOCC1	-3	0	-5	-1	-2	-5	.	.
O=C1CC(=O)N(CCNc2ncc(C(F)(F)F)cc2Cl)C(=O)N1	2	1	-6	-1	1	-9	.	.
Cc1ccc(-c2cc(-c3nnc(SCC(=O)NC4CCCCC4)n3N)[nH]n2)cc1	.	.	.	.	.	0	.	.
CC(=O)CC[C@@H]1CC[C@]2(CCCN(C(=O)C3CCCC3)C2)O1	.	.	.	.	.	6	.	.
COc1ccc(NC(=O)/C(C#N)=C\c2ccc(N3CCOCC3)o2)cc1	-5	0	-5	-2	-1	-61	.	.
CC(C)C[C@@H]1COc2cccc(N3CCSCC3)c2S(=O)(=O)N1	-1	.	.	.	.	6	.	.
CCOC(=O)C1=C(N)c2ccccc2CC1C(C)C (stereo unspecified)	-1	0	2	3	11*	4	3	8
COc1cccc(/C=N/Nc2nnc3c(n2)[nH]c2ccccc23)c1OC	-1	-1	17	1	11*	-1	-2	2
Cc1c(C(=O)NC2CCCc3ccccc32)oc2ccc(S(=O)(=O)N3CCCC3)cc12 (stereo unspecified)	2	1	17	5	14*	5	4	4
O=C(Nc1cc(N2CCOCC2)ncn1)Nc1cccc2ccccc12	0	0	12	0	22*	-1	7	5
O=C1COc2ccc(S(=O)(=O)N3CCN(c4cccc(C(F)(F)F)c4)CC3)cc2N1	1	0	10	4	11*	4	3	7
CCOc1ccc(-c2cc(C(=O)NCc3ccc(C(F)(F)F)cc3)[nH]n2)c(C)c1	0	.	1	.	13*	1	1	8
COc1ccc(OCC(=O)Nc2cccc(-c3nc4ccccc4o3)c2)cc1	0	-5	8	7	19*	-6	5	4
Cc1ccccc1NC(=O)COC(=O)/C=C/c1cn(-c2ccccc2)nc1-c1cccnc1	-3	1	0	-1	0	5	.	.
Nc1ccc(-c2cc(NC=O)c3ncc(-c4cccc(C(F)(F)F)c4)n3c2)cn1	4	.	-18	.	11*	11	5	5
CCNC(=S)NNC(=O)c1cnccn1	.	.	.	.	.	0	.	.
COC(=O)[C@H](C)NC(=O)[C@@H]1CCCN1C(=O)CNP(=O)(OCc1ccccc1)OCc1ccccc1	.	.	.	.	.	6	.	.
COC(=O)c1ccc(OCC(=O)Nc2ccsc2C(=O)OC)cc1	0	-3	20	1	6	1	.	.
NC(=O)c1c(NC(=O)c2ccccc2)sc2c1CCN(Cc1ccccc1)C2	-15	0	11	3	12*	-11	2	7
COc1ccc(NC(=O)c2c(Nc3ccccc3)sc(C(=O)c3ccc(F)cc3)c2N)cc1	-1	0	1	12	12*	0	14*	9
C[C@H]1CN([C@@H](C)CO)C(=O)c2c(c3ccccc3n2C)-c2ccccc2CO[C@H]1CN(C)C(=O)Nc1cccc(F)c1	.	.	.	.	.	-17	.	.
Cc1cc2nc(NCCCO)n(CC(=O)c3cc(C(C)(C)C)c(O)c(C(C)(C)C)c3)c2cc1C	3	0	7	26	13*	-16	6	11
